High-throughput results as filed in PubChem BioAssay.
Shown are actives, neighbours in structure and some others; about 8.8% of the full set was active somewhere.
S1P1 ag pot – agonists and agonism potentiators of human S1P1 receptor. P21453. S1P1 CRE-bla cells, forskolin, beta-lactamase FRET, potentiator mode; S1P1 agonist co-added at EC20, 2 nM; 100% = saturating reference agonist, 0% = basal. 56,000 tested, 0.57% active. activation, % at 9.5 µM;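 active = activation above a cutoff set at the mean activation of all tested compounds plus 3 SD, cut at about 54% in these data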;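 note: forskolin at 4 µM as EC80 and the EC20 agonist is SEW2871; 100% = SEW2871 at its EC100 plus forskolin at EC80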
RORa activator – activates the human nuclear receptor RORA; P35398; CHO-K1 Gal4-RORA LBD luciferase reporter, luminescence; percent increase over mock-subtracted basal signal; activation, % at 10 µM; 65,000 tested, 1.5% active;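 active = activation above the mean of all tested compounds plus 3 SD, cut at about 49% in these data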;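 note: 0% = DMSO-treated RORA cells and 100% = added signal equal to DMSO minus mock-transfected cells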
M1 ag – agonists of M1 muscarinic receptor; B-score at 10 µM; CHO-M1 cells, Fluo-4 calcium fluorescence, agonist mode; active compounds read high; 64,000 tested, 3% active;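 active = fluorescence rise, raw or as B-score row- and column-corrected plate score, outside the 99.7% band of its plate's samples, either direction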
SF1 activator – activates the human nuclear receptor SF-1 | Q13285 | CHO-K1 Gal4-SF-1 LBD luciferase reporter; % increase over DMSO SF-1-specific signal | activation, % at 10 µM | 65,000 tested, 1.9% active | AID 522;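 active = activation above the mean activation of all tested compounds plus 3 SD, cut at about 50% in these data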
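Compound – one dose, 10 µM compound, 1% DMSO · Test system – transient Gal4-SF-1 LBD reporter, CHO-K1 · Input – 4,000 cells in each well · Read-out basis – percent activation relative to DMSO median and mock-transfected background · Replicates – single measurement per compound · Technique – steady-glow luciferase luminescence, read after 15 min reagent incubation · Timing – 20 h compound treatment, 37 °C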
M1 antag – antagonists of rat M1 muscarinic receptor; CHO-M1 cells, Fluo-4 calcium, ACh EC80 antagonist mode; active compounds read low; B-score at 10 µM; 64,000 tested, 3.4% active; AID 628;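 active = calcium fluorescence response, raw or row-and-column corrected B-score, differing from the plate sample mean either way at a set confidence level, mostly lower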
S1P3 ag – agonists of human S1P3 receptor. S1P3 NFAT-BLA reporter cells, agonism, FRET ratio; relative to 1 µM S1P, basal subtracted. AID 373. activation, % at 4.5 µM. 60,000 tested, 0.1% active. Q99500;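 active = activation above the screen-wide mean plus 3 SD, cut at about 4.5% in these data, passing the limit was not always enough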
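Material: Human S1P3 NFAT-BLA reporter CHO cells | Incubation: Overnight plating, 4 h compound 37 °C, 2 h substrate RT | Signal: FRET β-lactamase substrate fluorescence, excitation 405 nm, 460/535 nm emission ratio, background-subtracted | Compound: 4.5 µM final, single dose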
M1 ag confirm – rat M1 muscarinic agonism, confirmation; shares compounds with M1 ag; CHO-M1 cells, Fluo-4 calcium fluorescence, agonist mode; actives lie on both sides; fluorescence change (max-min) at 10 µM; 1,700 tested, 19% active;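 active = fluorescence change differs from the solvent-only DMSO control mean at a set confidence level in both duplicate runs; inconclusive = differs from solvent-only control mean in just one of two runs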;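 note: an EC20 dose of acetylcholine follows compound addition during the same imaging run; raw fluorescence intensity difference in instrument units with no normalization to controls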
M4 ag counter – activates rat M4 receptor in counter-screen for M1 agonists | 1,700 tested, 9% active | shares compounds with M1 ag | CHO M4/Gqi5 cells, Fluo-4 calcium fluorescence, agonist mode; actives lie on both sides | fluorescence change (max-min) at 10 µM;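 active = fluorescence change differing from the plate's solvent-only control wells at 99.7% confidence in both duplicates, whether higher or lower; inconclusive = differs from solvent controls in only one of two duplicates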
Target sequence (P08485 whole entry, looked up): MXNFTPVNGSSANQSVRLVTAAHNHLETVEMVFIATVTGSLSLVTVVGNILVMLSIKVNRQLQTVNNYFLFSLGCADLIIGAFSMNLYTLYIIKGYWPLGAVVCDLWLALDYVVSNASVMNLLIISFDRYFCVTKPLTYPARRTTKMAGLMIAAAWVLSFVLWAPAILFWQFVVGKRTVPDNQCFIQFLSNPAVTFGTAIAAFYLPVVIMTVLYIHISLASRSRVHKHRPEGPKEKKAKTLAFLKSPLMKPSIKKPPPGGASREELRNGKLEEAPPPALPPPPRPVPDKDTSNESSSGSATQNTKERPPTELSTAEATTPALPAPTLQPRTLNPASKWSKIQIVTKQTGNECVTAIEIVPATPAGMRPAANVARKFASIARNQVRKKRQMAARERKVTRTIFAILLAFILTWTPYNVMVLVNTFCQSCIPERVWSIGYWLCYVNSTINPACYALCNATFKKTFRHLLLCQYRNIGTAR
Active calls of the source: *; u = inconclusive; x = no result shown.

SMILES	S1P1 ag pot	RORa activator	M1 ag	SF1 activator	M1 antag	S1P3 ag	M1 ag confirm	M4 ag counter
Cn1c(=O)cc(SCC(=O)N2CCCC2)c2ccccc21	-20	10	0.13	1	-0.2	-1	x	x
CCC(C)c1ccc(O)c(NC(=O)c2cncc(Br)c2)c1 (stereo not given)	1	-3	-0.47	1	-0.2	0	x	x
COc1ccc(-c2cc(C(F)(F)F)n3ncc(C(=O)NCC4CCCO4)c3n2)cc1OC (stereo not given)	-47	-23	41*	-13	-0.1	0	u	21
O=CN1Cc2[nH]c3ccccc3c2N(c2ccc(Cl)cc2)C1=O	-4	-9	4.8*	0	-0.046	-1	16	-20
COc1ccccc1N=c1oc2cc(O)ccc2cc1C(N)=O	-52	19	7.6*	34	-1.7	2	39	12
CCOC(=O)C1CCN(C(=O)c2cc(S(=O)(=O)N3CCOCC3)c(Cl)cc2Cl)CC1	-9	-12	-0.0086	-1	-1.4	0	x	x
CCOc1ccc(NC(=O)CC2CC(C)(C)OC2=O)cc1 (stereo not given)	-16	-3	12*	3	0.23	-1	-23	u
O=C(CN1CCN(S(=O)(=O)c2cc(Cl)ccc2Cl)CC1)Nc1ccc2c(c1)OCCO2	1	1	4.1*	-5	0.58	-1	-31*	u
CCOC(=O)N1CCN(C(=O)CN(c2cccc(C(F)(F)F)c2)S(=O)(=O)c2ccccc2)CC1	4	7	0.38	-7	0.71	0	x	x
CC(C)(C)NC(=O)c1ccc2c(c1)C(=O)N(C1CCCCC1)C2=O	5	32	6.1*	31	0.13	-1	u	-38
CC(C)CC(C(=O)NCc1ccccn1)N1C(=O)c2ccccc2C1=O (stereo not given)	-4	-15	0.26	-12	0.46	-1	x	x
COc1ccc(CNC(=O)c2cc(-c3ccco3)on2)cc1	-26	-13	-0.58	-5	-0.045	-1	x	x
Cc1ccc(Cn2c(CN(C)Cc3ccccc3)nc3c2c(=O)n(C)c(=O)n3C)cc1	-19	-3	-0.26	0	-0.18	0	x	x
Cn1c(=O)oc2cc(S(=O)(=O)NCCC(=O)N3CC=C(c4ccccc4)CC3)ccc21	11	5	-0.44	-12	-0.49	0	x	x
CC(=O)c1cc2c(cc1NC(=O)c1ccc(-n3nc(C)cc3C)cc1)OCO2	32	6	-0.4	-9	-0.9	0	x	x
Nc1ccc2nc(-c3ccc(Cl)cc3)[nH]c2c1	5	82*	-2.2*	64*	-0.67	0	u	-80
COc1ccc(CCNc2oc(COc3ccccc3F)nc2C#N)cc1OC	0	6	3*	10	-2.1*	-1	-28	-85*
c1c2c(cc3sc(N4CCCCC4)nc13)OCO2	-32	-44	2	-8	0.38	0	x	x
Cc1ccc(C)c(N2CCN(C(=O)CN(C)S(=O)(=O)c3ccc4c(c3)CCC(=O)N4)CC2)c1	27	-2	2.3*	-6	1.6	-1	u	-48
O=C1CCCN1c1cc(Cl)ccc1Cl	5	-5	0.28	-6	0.24	0	x	x
C1=C(CCNc2ncnc3nc[nH]c23)CCCC1	39	25	2.7*	18	-0.6	-1	u	-25
CCc1nc2oc3ccccc3c(=O)c2c(=O)n1CCOC	-24	30	1.6	5	0.49	-1	x	x
O=C(CCCn1c(=O)[nH]c2ccccc2c1=O)NC1CCCCCC1	-8	4	-0.33	-2	0.76	0	x	x
CCOCCCn1cnc2c(c1=O)c1nc3ccccc3nc1n2-c1ccccc1	-8	-35	3.9*	-5	0.058	0	u	-37
O=C(Nc1cccc(NC(=O)c2cccs2)c1)c1ccco1	x	-10	2.2	-13	-0.4	-1	x	x
SMILES	S1P1 ag pot	RORa activator	M1 ag	SF1 activator	M1 antag	S1P3 ag	M1 ag confirm	M4 ag counter
CCCCn1c(SCC(=O)NCc2cccs2)nc2c1c(=O)n(C)c(=O)n2C	11	-17	0.12	6	0.57	-1	x	x
CNc1ccccc1-n1ccc(-c2ccccc2)n1	x	16	3.6*	18	0.34	0	-7.4	-22
CCC1CCCCN1C(=O)CSc1nnc(-c2cccc(Cl)c2)o1 (stereo not given)	21	25	2.5*	24	0.23	0	-12	-23
Cc1cc(Cl)ccc1OCc1nc(-c2ccc(O)cc2)n[nH]1	-4	-6	4.4*	-2	0.79	-2	4.1	-13
CCN1C(=O)CC(C(=O)O)SC1=Nc1ccc(OC)cc1 (stereo not given)	-8	-2	-0.36	-7	0.61	0	x	x
Cc1cccc(C)c1NC(=O)CSc1nnc(-c2ccoc2C)n1CCc1ccccc1	-3	-13	0.47	-14	1	-1	x	x
COc1ccc(Cl)cc1NC(=O)c1ccoc1C	-6	-33	0.12	4	0.19	-1	x	x
N=c1c(C(=O)NCc2ccc(F)cc2)cc2c(=O)n3ccccc3nc2n1CC1CCCO1 (stereo not given)	-176	-14	3.7*	11	-0.97	6	90*	u
COCCN(CCOC)c1ncnc2c1cnn2-c1ccccc1	-26	26	-0.67	19	0.12	-1	x	x
CC(=O)NC(CCS(C)(=O)=O)C(=O)Nc1ccc(Cl)c(Cl)c1 (stereo not given)	9	3	2.9*	6	-1.6	0	-8.3	-47
COc1ccc(C2C(C(C)=O)=C(C)N=c3s/c(=C\c4cc(C)n(C)c4C)c(=O)n32)c(OC)c1 (stereo not given)	-1	-6	144*	-6	-0.086	0	458*	u
Cn1c(C(=O)NC2CCCCC2)cc2sccc21	12	-14	-0.19	-12	-0.32	0	x	x
O=c1[nH]c2c(s1)C=Nc1ccccc1N2	x	2	69*	14	-0.9	0	249*	227*
CCc1nnc(N2CCN(c3ncnc4c3oc3ccccc34)CC2)s1	x	-2	9.9*	-12	-4*	-1	1.8	-49
CN(C)c1ccc(NC(=O)Cn2c(=O)n(Cc3ccccc3)c(=O)c3ccccc32)cc1	x	-30	-1.1	-8	0.11	x	x	x
C[N+]1=C2CCCCCN2C(O)(c2ccccc2)C1 (stereo not given)	1	-1	0.34	2	0.52	0	x	x
Cc1ccc(C)n1CCN1CCN(CC(=O)Nc2cc(C(F)(F)F)ccc2Cl)CC1	3	-7	-0.91	-12	-0.23	-2	x	x
